Source: ChEMBL document CHEMBL1154411, “Determination of the primary target of a quinolone drug and the effect of quinolone resistance-conferring mutations by measuring quinolone sensitivity based on its mode of action” (Antimicrob Agents Chemother, 2007)
Calls of active or inactive are those of the source. The rule behind the calls is not given here.

Columns and labels:
[1] = test system: T1, DNA topoisomerase 4 subunit A (Escherichia coli K-12), P0AFI2 [S80L]; experiment: Induction of Staphylococcus aureus DNA topoisomerase 4 ParC S80L mutant-mediated Escherichia coli pBR322 DNA cleavage assessed as ratio of drug-induced DNA cleavage to spontaneous DNA cleavage at 50 uM after 10 mins by gel electrophoresis
T1 sequence (whole entry): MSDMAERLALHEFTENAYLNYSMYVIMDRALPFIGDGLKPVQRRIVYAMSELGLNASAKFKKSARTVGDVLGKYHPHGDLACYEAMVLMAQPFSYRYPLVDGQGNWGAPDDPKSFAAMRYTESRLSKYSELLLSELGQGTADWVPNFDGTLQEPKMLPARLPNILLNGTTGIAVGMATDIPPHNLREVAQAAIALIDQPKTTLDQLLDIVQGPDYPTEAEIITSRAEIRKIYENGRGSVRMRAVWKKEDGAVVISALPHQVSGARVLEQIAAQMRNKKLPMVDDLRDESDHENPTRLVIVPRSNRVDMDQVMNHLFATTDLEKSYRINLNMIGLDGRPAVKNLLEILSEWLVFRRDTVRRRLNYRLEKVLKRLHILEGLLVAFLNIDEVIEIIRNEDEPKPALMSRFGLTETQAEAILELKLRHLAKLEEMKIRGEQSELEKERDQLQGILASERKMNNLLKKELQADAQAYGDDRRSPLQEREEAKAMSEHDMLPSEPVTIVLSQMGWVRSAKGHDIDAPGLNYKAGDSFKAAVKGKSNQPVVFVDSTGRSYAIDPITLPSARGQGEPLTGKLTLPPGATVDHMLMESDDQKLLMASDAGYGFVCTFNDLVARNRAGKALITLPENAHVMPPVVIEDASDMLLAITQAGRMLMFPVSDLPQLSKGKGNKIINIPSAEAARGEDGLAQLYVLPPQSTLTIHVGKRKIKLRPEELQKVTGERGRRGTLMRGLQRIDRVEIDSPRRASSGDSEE

Escherichia coli [2] = experiment: Induction of Escherichia coli DNA topoisomerase 4-mediated Escherichia coli pBR322 DNA cleavage assessed as ratio of drug-induced DNA cleavage to spontaneous DNA cleavage at 50 uM after 10 mins by gel electrophoresis
Procedure, shortened: (§1)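 Quinolone sensitivity is the ratio of specific cleavage activity with 50 μM norfloxacin to the activity without it. Both come from the same pBR322 cleavage reaction: 37°C for 10 min with 1 mM ATP, then SDS/proteinase K trapping, with linear DNA resolved on ethidium-stained 1.2% agarose gels.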

Escherichia coli [3] = experiment: Induction of Escherichia coli DNA gyrase-mediated negatively supercoiled Escherichia coli pBR322 DNA cleavage at 50 uM after 10 mins by gel electrophoresis
Procedure, shortened: (§2)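 Negatively supercoiled pBR322 (300 ng) incubated with titrated topoisomerase (tetramer amounts) in 50 mM Tris-HCl pH 8, 10 mM MgCl2, 10 mM DTT, 50 μg/ml BSA, 1 mM ATP, 5 μg/ml tRNA, 10 min at 37°C, with or without 50 μM norfloxacin. Trapped by 1% SDS, then EDTA/proteinase K, extracted, and run on 1.2% agarose with ethidium bromide; activity is linear DNA per enzyme amount.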

Escherichia coli [4] = experiment: Induction of Escherichia coli DNA topoisomerase 4 ParC […] mutant-mediated negatively supercoiled Escherichia coli pBR322 DNA cleavage assessed as amount of linear DNA generated per unit amount of enzyme at 50 uM after 10 mins by gel electrophoresis; procedure, shortened: as §2
Staphylococcus aureus [5] = experiment: Sensitivity ratio for induction of Staphylococcus aureus DNA topoisomerase 4 over DNA gyrase-mediated negatively supercoiled Escherichia coli pBR322 DNA cleavage
Staphylococcus aureus [6] = experiment: Induction of Staphylococcus aureus DNA topoisomerase 4-mediated negatively supercoiled Escherichia coli pBR322 DNA cleavage assessed as amount of linear DNA generated per unit amount of enzyme at 50 uM after 10 mins by gel electrophoresis; procedure, shortened: as §2
[7] = biological target: T2, DNA gyrase (Staphylococcus aureus) (UniProt P0A0K8+P20831); experiment: Induction of Staphylococcus aureus DNA gyrase-mediated negatively supercoiled Escherichia coli pBR322 DNA cleavage at 50 uM after 10 mins by gel electrophoresis; assay type: protein-complex assay; procedure, shortened: as §2
T2 sequence (P0A0K8 2-644 limits assumed): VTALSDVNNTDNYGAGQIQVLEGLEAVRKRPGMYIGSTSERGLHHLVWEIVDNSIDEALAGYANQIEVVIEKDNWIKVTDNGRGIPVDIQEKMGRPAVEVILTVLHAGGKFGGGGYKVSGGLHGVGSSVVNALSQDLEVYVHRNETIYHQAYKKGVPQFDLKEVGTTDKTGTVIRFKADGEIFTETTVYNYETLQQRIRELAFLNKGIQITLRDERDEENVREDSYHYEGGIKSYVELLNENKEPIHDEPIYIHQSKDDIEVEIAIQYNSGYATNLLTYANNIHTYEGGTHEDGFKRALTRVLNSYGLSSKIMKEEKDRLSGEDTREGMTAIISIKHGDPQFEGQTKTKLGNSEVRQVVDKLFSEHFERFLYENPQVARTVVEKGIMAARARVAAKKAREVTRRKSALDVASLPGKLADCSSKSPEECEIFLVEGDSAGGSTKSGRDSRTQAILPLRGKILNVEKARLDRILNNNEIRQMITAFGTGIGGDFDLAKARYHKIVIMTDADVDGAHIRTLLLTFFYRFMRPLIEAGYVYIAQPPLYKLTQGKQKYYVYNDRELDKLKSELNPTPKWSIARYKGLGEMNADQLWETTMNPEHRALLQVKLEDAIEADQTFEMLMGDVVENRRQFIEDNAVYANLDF
T2 sequence (P20831 whole entry partner): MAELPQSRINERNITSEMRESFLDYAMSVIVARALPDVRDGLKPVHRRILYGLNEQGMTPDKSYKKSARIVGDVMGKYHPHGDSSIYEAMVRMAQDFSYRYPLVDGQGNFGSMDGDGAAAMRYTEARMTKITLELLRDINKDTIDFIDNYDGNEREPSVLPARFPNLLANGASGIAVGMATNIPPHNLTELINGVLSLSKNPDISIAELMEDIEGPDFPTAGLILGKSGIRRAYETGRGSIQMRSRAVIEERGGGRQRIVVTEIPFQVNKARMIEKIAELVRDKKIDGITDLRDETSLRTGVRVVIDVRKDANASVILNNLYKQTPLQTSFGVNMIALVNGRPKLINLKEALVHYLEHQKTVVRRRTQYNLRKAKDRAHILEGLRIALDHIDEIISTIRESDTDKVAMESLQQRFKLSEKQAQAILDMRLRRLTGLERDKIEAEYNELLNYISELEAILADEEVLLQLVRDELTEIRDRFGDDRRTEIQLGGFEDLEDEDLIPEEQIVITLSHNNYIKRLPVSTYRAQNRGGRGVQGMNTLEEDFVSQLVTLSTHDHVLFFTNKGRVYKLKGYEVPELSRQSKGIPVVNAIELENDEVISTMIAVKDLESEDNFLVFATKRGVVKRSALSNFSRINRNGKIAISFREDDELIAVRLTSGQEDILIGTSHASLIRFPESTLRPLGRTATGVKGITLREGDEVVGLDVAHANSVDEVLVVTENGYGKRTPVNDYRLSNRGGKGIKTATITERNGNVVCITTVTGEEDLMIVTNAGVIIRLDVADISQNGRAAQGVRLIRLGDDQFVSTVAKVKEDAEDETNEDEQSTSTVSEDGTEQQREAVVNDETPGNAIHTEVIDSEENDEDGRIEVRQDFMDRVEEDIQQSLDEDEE

[8] = biological target: T2, DNA gyrase (Staphylococcus aureus); experiment: Induction of Staphylococcus aureus DNA gyrase-mediated Escherichia coli pBR322 DNA cleavage assessed as ratio of drug-induced DNA cleavage to spontaneous DNA cleavage at 50 uM after 10 mins by gel electrophoresis; assay type: protein-complex assay; procedure, shortened: as §1
Escherichia coli [9] = experiment: (§3) Induction of Escherichia coli DNA topoisomerase 4-mediated negatively supercoiled Escherichia coli pBR322 DNA cleavage assessed as amount of linear DNA generated per unit amount of enzyme at 50 uM after 10 mins by gel electrophoresis; procedure, shortened: as §2
[10] = test system: T1, DNA topoisomerase 4 subunit A (Escherichia coli K-12), P0AFI2 [S80L]; experiment: as §3; procedure, shortened: as §2
Escherichia coli [11] = experiment: Induction of Escherichia coli DNA topoisomerase 4-mediated negatively supercoiled Escherichia coli pBR322 DNA cleavage at 50 uM after 10 mins by gel electrophoresis; procedure, shortened: as §2
Staphylococcus aureus [12] = experiment: Induction of Staphylococcus aureus DNA topoisomerase 4-mediated Escherichia coli pBR322 DNA cleavage assessed as ratio of drug-induced DNA cleavage to spontaneous DNA cleavage at 50 uM after 10 mins by gel electrophoresis; procedure, shortened: as §1
Escherichia coli [13] = experiment: Induction of Escherichia coli DNA gyrase-mediated Escherichia coli pBR322 DNA cleavage assessed as ratio of drug-induced DNA cleavage to spontaneous DNA cleavage at 50 uM after 10 mins by gel electrophoresis; procedure, shortened: as §1
[14] = biological target: DNA gyrase (Escherichia coli) (UniProt P0AES6+P0AES4); experiment: Induction of Escherichia coli DNA gyrase-mediated negatively supercoiled Escherichia coli pBR322 DNA cleavage assessed as amount of linear DNA generated per unit amount of enzyme at 50 uM after 10 mins by gel electrophoresis; assay type: protein-complex assay; procedure, shortened: as §2
Escherichia coli [15] = experiment: Sensitivity ratio for induction of Escherichia coli DNA topoisomerase 4 over DNA gyrase-mediated negatively supercoiled Escherichia coli pBR322 DNA cleavage
Staphylococcus aureus [16] = experiment: Induction of Staphylococcus aureus DNA topoisomerase 4-mediated negatively supercoiled Escherichia coli pBR322 DNA cleavage at 50 uM after 10 mins by gel electrophoresis; procedure, shortened: as §2

CCn1cc(C(=O)O)c(=O)c2cc(F)c(N3CCNCC3)cc21
Ratio [1]: 1.96 | Ratio (Escherichia coli [2]): 3.79 | Activity (Escherichia coli [3]): Active | Activity (Escherichia coli [4]): 0.17 ng | Ratio (Staphylococcus aureus [5]): 2.5 | Activity (Staphylococcus aureus [6]): 0.42 ng | Activity [7]: Active | Ratio [8]: 10 | Activity (Escherichia coli [9]): 0.53 ng | Activity [10]: 0.49 ng | Activity (Escherichia coli [11]): Active | Ratio (Staphylococcus aureus [12]): 24.7 | Ratio (Escherichia coli [13]): 68.4 | Activity [14]: 0.39 ng | Ratio (Escherichia coli [15]): 18 | Activity (Staphylococcus aureus [16]): Active
